ChEMBL document CHEMBL5055621, “Synthesis and Characterization of the Novel Rodent-Active and CNS-Penetrant P2X7 Receptor Antagonist Lu AF27139” (J Med Chem, 2021)

Key:
P2X purinoceptor 7 [1] = molecular target: T1, P2X purinoceptor 7 (Mus musculus, UniProt Q9Z1M0); assay: Antagonist activity at mouse P2X7 receptor expressed in HEK293 cells assessed as inhibition of BzATP-induced calcium-flux measured after 60 mins by FLIPR analysis; format: cell-based
T1 sequence (Q9Z1M0 whole entry): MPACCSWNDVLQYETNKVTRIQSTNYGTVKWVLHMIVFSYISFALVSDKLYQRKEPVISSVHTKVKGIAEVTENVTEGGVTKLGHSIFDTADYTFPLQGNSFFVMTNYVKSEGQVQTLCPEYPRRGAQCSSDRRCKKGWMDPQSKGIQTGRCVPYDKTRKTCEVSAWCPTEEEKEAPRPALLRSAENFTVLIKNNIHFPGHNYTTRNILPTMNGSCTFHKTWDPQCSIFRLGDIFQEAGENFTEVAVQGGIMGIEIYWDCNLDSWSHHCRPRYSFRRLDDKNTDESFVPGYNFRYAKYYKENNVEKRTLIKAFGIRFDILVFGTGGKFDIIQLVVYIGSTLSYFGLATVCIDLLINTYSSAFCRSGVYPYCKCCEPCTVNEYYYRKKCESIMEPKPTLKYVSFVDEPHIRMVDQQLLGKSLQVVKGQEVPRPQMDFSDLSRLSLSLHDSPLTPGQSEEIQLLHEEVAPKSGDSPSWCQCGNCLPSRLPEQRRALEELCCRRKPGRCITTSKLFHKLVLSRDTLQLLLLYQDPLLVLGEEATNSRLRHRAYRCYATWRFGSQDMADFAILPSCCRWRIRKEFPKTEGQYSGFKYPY
Summary of the method: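 Stable rat or mouse P2X7 HEK293 cells in HBSS/20 mM HEPES/2.5 mM probenecid/0.05% BSA, pH 7.4, were loaded with Fluo-4 NW (37 °C 30 min, RT 30 min). After 30 min at RT, calcium fluorescence was read by FLIPR; n ≥ 3.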

P2X purinoceptor 7 [2] = molecular target: T2, P2X purinoceptor 7 (Rattus norvegicus, UniProt Q64663); assay: Antagonist activity at rat P2X7 receptor expressed in HEK293 cells assessed as inhibition of BzATP-induced current at -60 mV by whole cell QPatch electrophysiology; format: cell-based
T2 sequence (Q64663 whole entry): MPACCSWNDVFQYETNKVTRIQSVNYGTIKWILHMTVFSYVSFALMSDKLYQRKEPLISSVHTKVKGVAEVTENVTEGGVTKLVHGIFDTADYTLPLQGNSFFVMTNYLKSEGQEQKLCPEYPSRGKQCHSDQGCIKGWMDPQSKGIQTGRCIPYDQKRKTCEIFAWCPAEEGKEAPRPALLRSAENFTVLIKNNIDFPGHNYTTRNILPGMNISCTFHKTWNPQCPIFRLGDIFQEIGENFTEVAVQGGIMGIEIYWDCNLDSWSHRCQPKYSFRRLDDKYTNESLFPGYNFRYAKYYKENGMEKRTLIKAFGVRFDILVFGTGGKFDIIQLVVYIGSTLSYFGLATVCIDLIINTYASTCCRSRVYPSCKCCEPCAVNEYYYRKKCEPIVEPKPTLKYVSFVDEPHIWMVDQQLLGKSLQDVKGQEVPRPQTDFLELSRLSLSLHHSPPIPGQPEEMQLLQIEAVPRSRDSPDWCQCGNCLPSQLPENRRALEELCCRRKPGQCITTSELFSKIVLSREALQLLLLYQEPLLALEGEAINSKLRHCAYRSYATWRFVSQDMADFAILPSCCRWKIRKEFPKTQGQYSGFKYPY
Summary of the method: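 QPatch automated whole-cell recording was done on rat P2X7-HEK293 cells held at −60 mV. External solution contained 0.1 mM MgCl2 and 0.3 mM CaCl2 (pH 7.4); the CsCl/EGTA internal was pH 7.2.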

[3] = Inhibition of BzATP-induced current in rat primary microglia cells measured after repeated BzATP treatment at -60 mV at 30 nM by whole cell patch clamp assay relative to control; format: functional
Summary of the method: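 Rat primary microglia were whole-cell patch-clamped at −60 mV (external pH 7.4 with 1.8 mM CaCl2; CsCl/EGTA internal pH 7.2). Currents came from 10 s applications of 300 μM BzATP, applied repeatedly. Compound was applied by gravity via capillary for 60 s, and inhibition was taken relative to the control response.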

[4] = Inhibition of BzATP-induced IL-1beta in mouse primary microglia cells primed with LPS measured after repeated BzATP treatment by microplate reader; format: functional, tissue-based
Summary of the method: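 Cortical microglia from rat (P3 pups) or mouse were plated 1 day before assay and primed with 3 EU/mL LPS for 3.5 h. Compound was added for 30 min, then BzATP (1 mM) for 30 min at 37 °C. IL-1β was measured by MesoScale assay, normalised to BCA protein, and given as mean ± SD.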

[5] = Metabolic stability in human hepatocytes assessed as intrinsic clearance at 1 uM measured after 2 hrs; format: ADME, cell-based, Hepatocyte; settings: read-out: CLH (converted)
Cytochrome P450 3A4 = Cytochrome P450 3A4 (Homo sapiens, UniProt P08684); assay: Inhibition of CYP3A4 (unknown origin) upto 25 uM; format: ADME
Cytochrome P450 2C9 = Cytochrome P450 2C9 (Homo sapiens, UniProt P11712); assay: Inhibition of CYP2C9 (unknown origin) upto 25 uM; format: ADME
Cytochrome P450 2D6 = Cytochrome P450 2D6 (Homo sapiens, UniProt P10635); assay: Time dependent inhibition of CYP2D6 (unknown origin) upto 25 uM; format: ADME
[6] = Induction of CYP3A4 mRNA expression in human primary hepatocytes at 10 uM; format: ADME, cell-based, Hepatocyte
Summary of the method: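 Human hepatocytes were exposed to 10 μM compound. CYP3A4 mRNA was measured as the relative increase, with rifampin at 10 μM as reference inducer.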

[7] = Volume of distribution at steady state in rat at 1 mg/kg, iv and 2 mg/kg, po; format: ADME, organism-based; settings: in vivo
Summary of the method: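 Plasma concentration–time profiles were obtained in rats after an iv dose of 1 mg/kg and a po dose of 2 mg/kg. Parameters were estimated by noncompartmental analysis. In vivo work used male Sprague–Dawley rats of 150−200 g unless noted otherwise.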

[8] = Reduction in LPS/BzATP-induced IL-1beta release in icv dosed C57BL/6NCrl mouse frontal cortex assessed as minimal effective dose pretreated 1 hr before BzATP stimulus; format: functional; settings: read-out: MED
Summary of the method: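 Rats and mice with frontal cortex microdialysis probes and a lateral ventricle cannula received icv LPS (rat 3 μg/5 μL; mouse 0.1 μg/3 μL), and 1 h later oral compound in 20% HP-β-cyclodextrin. BzATP icv (rat 50 μg; mouse 5 μg) followed 1 h later.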

hERG (KCNH2) = hERG (KCNH2) (Homo sapiens, UniProt Q12809); assay: Inhibition of human ERG at 30 uM
Summary of the method: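 hERG channel inhibition was measured at 30 μM.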

Rattus norvegicus = assay: Toxicity in Sprague-Dawley rat assessed as histological changes up to 150 mg/kg, po by 7 days exploratory toxicology study; format: organism-based; settings: in vivo, 168 h, time 7 day
Summary of the method: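 Exploratory 7-day repeat oral toxicity study in male and female rats at doses from 3 up to 150 mg/kg po. Endpoints were macroscopic pathology, histology and hematology.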

[9] = Apparent permeability across apical to basolateral side in MDCK-MDR1 cells by LC-MS/MS analysis; settings: dog

Sequence of hERG (KCNH2) (Q12809 whole entry): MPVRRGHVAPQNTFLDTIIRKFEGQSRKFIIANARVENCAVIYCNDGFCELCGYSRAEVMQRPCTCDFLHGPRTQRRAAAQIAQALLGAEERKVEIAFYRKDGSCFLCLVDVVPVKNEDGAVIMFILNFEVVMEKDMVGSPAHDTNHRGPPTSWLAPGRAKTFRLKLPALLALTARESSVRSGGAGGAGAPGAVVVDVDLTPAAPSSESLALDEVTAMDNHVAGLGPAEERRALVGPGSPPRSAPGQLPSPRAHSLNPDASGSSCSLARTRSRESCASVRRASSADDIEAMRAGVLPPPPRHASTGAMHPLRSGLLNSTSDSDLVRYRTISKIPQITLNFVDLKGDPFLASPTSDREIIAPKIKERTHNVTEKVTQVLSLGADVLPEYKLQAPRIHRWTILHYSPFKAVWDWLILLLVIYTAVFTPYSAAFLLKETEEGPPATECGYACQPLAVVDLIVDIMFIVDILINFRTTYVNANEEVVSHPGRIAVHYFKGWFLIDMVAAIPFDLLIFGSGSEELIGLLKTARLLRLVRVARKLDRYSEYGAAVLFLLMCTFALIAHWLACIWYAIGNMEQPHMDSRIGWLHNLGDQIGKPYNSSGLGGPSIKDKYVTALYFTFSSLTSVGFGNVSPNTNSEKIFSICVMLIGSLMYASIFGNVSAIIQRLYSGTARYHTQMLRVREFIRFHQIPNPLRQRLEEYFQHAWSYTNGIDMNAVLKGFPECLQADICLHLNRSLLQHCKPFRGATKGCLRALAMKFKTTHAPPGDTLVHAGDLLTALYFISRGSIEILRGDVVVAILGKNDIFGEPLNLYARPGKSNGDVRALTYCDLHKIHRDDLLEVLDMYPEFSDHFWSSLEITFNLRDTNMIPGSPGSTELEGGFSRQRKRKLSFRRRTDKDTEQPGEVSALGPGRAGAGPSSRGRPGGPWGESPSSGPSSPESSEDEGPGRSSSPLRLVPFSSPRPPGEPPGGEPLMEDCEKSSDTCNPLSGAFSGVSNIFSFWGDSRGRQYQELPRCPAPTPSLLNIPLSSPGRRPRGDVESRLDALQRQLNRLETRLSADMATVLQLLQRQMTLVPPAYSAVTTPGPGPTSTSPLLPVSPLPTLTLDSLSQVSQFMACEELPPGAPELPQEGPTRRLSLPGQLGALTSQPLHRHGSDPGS
Sequence of Cytochrome P450 2C9 (P11712 whole entry): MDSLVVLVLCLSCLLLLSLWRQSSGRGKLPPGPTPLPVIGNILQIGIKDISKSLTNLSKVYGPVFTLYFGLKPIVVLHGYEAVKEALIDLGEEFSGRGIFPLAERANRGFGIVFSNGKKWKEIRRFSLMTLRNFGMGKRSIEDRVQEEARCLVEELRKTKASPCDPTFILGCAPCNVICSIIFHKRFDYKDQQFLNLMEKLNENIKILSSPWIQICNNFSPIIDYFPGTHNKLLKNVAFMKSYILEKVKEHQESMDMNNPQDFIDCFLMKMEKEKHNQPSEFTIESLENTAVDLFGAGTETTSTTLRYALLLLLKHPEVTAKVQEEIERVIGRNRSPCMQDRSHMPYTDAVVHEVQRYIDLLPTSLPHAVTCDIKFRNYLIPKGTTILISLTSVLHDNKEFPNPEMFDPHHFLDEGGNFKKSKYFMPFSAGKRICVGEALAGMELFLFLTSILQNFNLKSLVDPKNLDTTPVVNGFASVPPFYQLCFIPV
Sequence of Cytochrome P450 3A4 (P08684 whole entry): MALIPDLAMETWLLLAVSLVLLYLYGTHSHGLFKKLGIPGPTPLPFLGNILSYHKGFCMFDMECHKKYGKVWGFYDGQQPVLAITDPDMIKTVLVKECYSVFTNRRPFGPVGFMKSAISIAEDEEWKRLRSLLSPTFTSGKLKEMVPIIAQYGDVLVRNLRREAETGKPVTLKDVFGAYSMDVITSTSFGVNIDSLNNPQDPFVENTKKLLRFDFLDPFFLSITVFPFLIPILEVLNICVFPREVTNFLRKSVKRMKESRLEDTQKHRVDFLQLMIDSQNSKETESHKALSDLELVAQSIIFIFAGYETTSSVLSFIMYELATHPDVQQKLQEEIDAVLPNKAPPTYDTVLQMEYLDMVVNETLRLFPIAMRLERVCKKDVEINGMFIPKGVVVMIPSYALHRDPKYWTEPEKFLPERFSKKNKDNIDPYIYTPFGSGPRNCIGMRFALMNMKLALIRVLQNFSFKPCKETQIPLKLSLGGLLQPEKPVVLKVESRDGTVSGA
Sequence of Cytochrome P450 2D6 (P10635 whole entry): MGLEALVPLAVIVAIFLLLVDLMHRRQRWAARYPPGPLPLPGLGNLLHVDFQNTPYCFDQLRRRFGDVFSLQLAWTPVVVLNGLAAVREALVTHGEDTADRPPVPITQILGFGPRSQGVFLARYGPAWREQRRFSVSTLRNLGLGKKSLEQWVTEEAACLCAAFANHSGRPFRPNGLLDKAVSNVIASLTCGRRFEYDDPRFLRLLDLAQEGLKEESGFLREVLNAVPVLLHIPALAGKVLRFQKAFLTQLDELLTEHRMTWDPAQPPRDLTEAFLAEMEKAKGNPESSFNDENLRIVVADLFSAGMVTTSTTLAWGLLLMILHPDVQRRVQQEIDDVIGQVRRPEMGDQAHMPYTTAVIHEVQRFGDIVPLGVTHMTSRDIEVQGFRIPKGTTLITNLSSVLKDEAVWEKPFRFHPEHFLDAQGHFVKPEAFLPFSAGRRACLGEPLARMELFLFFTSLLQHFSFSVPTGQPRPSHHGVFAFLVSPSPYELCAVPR

Work on O=C(NC[C@H](c1ccc(Cl)cc1)N1CCOCC1)c1sc(-c2ncccn2)nc1C(F)(F)F yielded an IC50 (P2X purinoceptor 7 [1]) of 22 nM, an IC50 (P2X purinoceptor 7 [2]) of 66 nM and an inhibition at 0.03 µM [3] of 67%. The IC50 [4] was 26 nM, the CLint scaled at 1 µM [5] was 14.2 mL/min/kg and the “inhibition (INH)” value (Cytochrome P450 3A4) was “Not Active”. The “inhibition (INH)” value (Cytochrome P450 2C9) was “Not Active”, the TDI (Cytochrome P450 2D6) was “Not Active” and the Activity [6] was 26.9%. The Vdss [7] was 0.95 L/kg, the minimal effective dose [8] was 10 mg/kg and the inhibition at 30 µM (hERG (KCNH2)) was 44%. For the same compound, the Activity (Rattus norvegicus) was “Non-Toxic” and the Papp A:B [9] was 15 ×10⁻⁶ cm/s.
